# Compounds with a hit are over-represented: about 1.4% of the library has one in this group of screens.
# HTRA1 inh = HTRA1 serine protease inhibitors, primary screen, biochemical, fluorescence polarization, HTS | Q92743 | recombinant HTRA1, FP-rhodamine activity-based probe | inhibition, % at 5.96 µM | 340,000 compounds, 0.5% hits | AID 504803, 2011; in the data active means inhibition above about 36%;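 further: 0% = enzyme with DMSO and 100% = wells lacking enzyme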
# mABHD4 FP = ABHD4 inhibitors, primary screen, biochemical, fluorescence polarization, mouse; inhibition, % at 8.92 µM; 370,000 compounds, 0.54% hits; (Lyso)-N-acylphosphatidylethanolamine lipase (Mus musculus), Q8VD66; purified mABHD4, FP-Rh probe fluorescence polarization;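 active means inhibition exceeding the mean over every tested compound plus 3 SD, cut at about 30% in these data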;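 further: 0% = plate median of compound wells and 100% = S159A mutant with DMSO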
# Target sequence (Q8VD66 whole entry, looked up): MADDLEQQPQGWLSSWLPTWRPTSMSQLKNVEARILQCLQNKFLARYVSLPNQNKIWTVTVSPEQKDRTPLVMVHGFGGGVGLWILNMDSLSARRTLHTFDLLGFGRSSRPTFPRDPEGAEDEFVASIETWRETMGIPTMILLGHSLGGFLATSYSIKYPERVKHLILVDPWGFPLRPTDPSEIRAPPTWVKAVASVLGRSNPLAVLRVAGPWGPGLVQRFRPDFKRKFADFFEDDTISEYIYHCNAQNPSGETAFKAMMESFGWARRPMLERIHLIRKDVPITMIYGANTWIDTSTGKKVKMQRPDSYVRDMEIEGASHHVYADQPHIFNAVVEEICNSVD
#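 Test system: mABHD4 protein | Buffer or medium: HEPES pH 7.0 buffer, 150 mM NaCl, 0.01% Pluronic F-127 | Probe or stimulus: FP-Rh fluorescent activity-based probe, added after compound pre-incubation | Timing: Pre-incubation 45 min, probe exposure 60 min, at 25 °C | Technique: Fluorescence polarization, excitation 525 nm, emission 598 nm, BODIPY TMR filters | Repeats: Single well per compound (singlicate)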
# RBBP9 inh = human RBBP9 inhibitors, primary screen, biochemical, fluorescence polarization, FP-Rh probe, HTS | Serine hydrolase RBBP9 (Homo sapiens), O75884 | recombinant RBBP9 | inhibition, % at 7.94 µM | 220,000 compounds, 0.2% hits | AID 1515, 2009;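 active means inhibition above the campaign mean of all tested compounds plus 3 SD, cut at about 14% in these data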;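 further: plate controls were DMSO wells with RBBP9 for no effect and wells lacking RBBP9 protein for full effect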
# Target sequence (O75884 whole entry, looked up): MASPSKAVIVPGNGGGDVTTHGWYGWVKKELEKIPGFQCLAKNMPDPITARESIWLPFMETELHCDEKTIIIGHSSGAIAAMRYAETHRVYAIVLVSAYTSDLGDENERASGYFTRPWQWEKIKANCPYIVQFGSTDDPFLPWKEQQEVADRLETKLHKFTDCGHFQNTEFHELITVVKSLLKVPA
#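 system = RBBP9 protein | input = RBBP9 at 2.5 µM in dispensed solution, before mixing | measured by = fluorescence polarization (mP), excitation 525 nm, emission 598 nm | incubation = enzyme-compound preincubation 30 min, then probe labeling 45 min, 25 °C | buffer or medium = Tris-NaCl-Pluronic buffer, pH 8.0 | compound = single dose 7.94 µM | also added = FP-Rh probe, 375 nM dispensing solution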
# SIAE inh = human SIAE inhibitors, primary screen, biochemical, fluorescence polarization, FP-Rh probe, 1536-well HTS. Sialate O-acetylesterase (Homo sapiens), Q9HAT2. SIAE FP-Rh probe binding. inhibition, % at 9.66 µM. 370,000 compounds, 0.69% hits;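 active means inhibition above a cutoff: mean of compounds within the control limits plus 3 SD of those, cut at about 17% in these data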;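 further: 0% = plate median of compound wells and 100% = probe without SIAE protein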
# HTRA1 conf = HTRA1 protease inhibitors, retest, confirmation, biochemical, fluorescence polarization; shares compounds with HTRA1 inh; recombinant HTRA1, FP-rhodamine activity-based probe; inhibition, % at 5.96 µM; 1,600 compounds, 66% hits;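 active means mean inhibition over three repeats above a set limit taken from the earlier primary screen, cut at about 37% in these data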;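 further: 0% = HTRA1 with DMSO and 100% = wells lacking HTRA1; inhibitors block probe binding so polarization drops and inhibition rises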
# * = called active by the depositor; x = no result shown.
SMILES,HTRA1 inh,mABHD4 FP,RBBP9 inh,SIAE inh,HTRA1 conf
CCCc1nc2c3ccccc3ccn2c1Cc1cccc(F)c1,x,-14.8,x,-2.8,x
COc1ccccc1N1CCN(CC(=O)Nc2nc(C)c(C(=O)N(C)C)s2)CC1,-1.6,-5.7,x,9.6,x
O=C(Nc1ccc(N2CCOCC2)cc1)c1csc([C@@H]2O[C@H](CO)[C@H](O)[C@H](O)[C@H]2O)n1,x,-0.2,x,-3.2,x
CCOC(=O)c1c(C)oc2c1c(C=NCc1ccccn1)c(O)c1ccccc12,43.5*,34.3*,-7.9,17.9*,60.4*
Cc1cc(C(=O)N/N=C/c2ccc([N+](=O)[O-])cc2)c2ccccc2n1,4.5,-3.1,-1.3,-4.0,x
OCCN1CCN(Cc2cc(Cl)c3cccnc3c2O)CC1,51.9*,4.1,3.3,4.5,53.9*
CN(C)CCCNc1cc(C(C)(C)C)nc2c(-c3ccc(Cl)cc3)cnn12,49.3*,26.3,-5.8,6.4,69.8*
O=C(N/N=C/c1ccc(O)cc1O)c1ccc(CN2C(=O)c3cccc4cccc2c34)cc1,37.5*,-94.5,6.4,-14.8,32.0
CCCCCCCCCCCCCCCC[N+](C)(C)Cc1ccc(F)cc1,64.0*,43.9*,x,-4.2,63.6*
S=c1[nH]nc(-c2c[nH]c3ccccc23)o1,-4.2,-0.5,x,3.4,x
Cc1cccc(NC(=O)COc2coc(CN3CCN(c4ccccc4)CC3)cc2=O)c1C,57.1*,1.7,x,-3.1,10.0
COc1ccc(-c2cc(=O)oc3c(O)c(O)ccc23)cc1,72.7*,27.0,x,-0.8,85.5*
Oc1c(Cl)cc(Cl)cc1/C=C/c1ccc2cccc(O)c2n1,36.8*,7.1,-4.4,0.9,47.9*
CN(C)c1ccc(NC(=O)Cn2cc3c(n2)CCCC3)cc1,43.7*,4.9,-0.9,3.4,59.4*
Nn1c(SCC(=O)Nc2nccs2)nnc1-c1cc(-c2ccc(F)cc2)n[nH]1,x,3.6,x,3.1,x
Cc1ccc2c(Cl)cc(Cl)c(O)c2n1,39.8*,5.2,x,11.2,46.9*
C#CCN1CC(N(C)CCOC(=O)c2ccc(F)cc2)CS1(=O)=O (configuration not stated),x,6.8,x,1.1,x
O=[N+]([O-])c1cccc(CN2CCN(c3ncccn3)CC2)c1,-6.6,3.1,x,-3.1,x
CN(C)Cc1csc(Nc2ccc(C(F)(F)F)cn2)n1,x,3.9,x,-12.3,x
CC(=O)N1CCN(c2ccc(NCc3ccc(-c4ccc(Br)cc4)o3)cc2)CC1,43.8*,28.6,x,8.4,19.1
COc1ccc(CCN2C(=O)CSC2=Nc2ccc(C(C)C)cc2)cc1OC,x,-8.9,-1.9,-2.3,x
NC(=O)C(c1ccccc1)(c1ccccc1)[C@@H]1CCN(CCc2ccc3c(c2)CCO3)C1,x,1.5,x,-3.5,x
Cc1ccccc1Cn1cc(COC(=O)NCC(C)C)nn1,x,6.6,x,5.2,x
O=C(NCC1CCN(C(=O)C(=O)c2cccs2)CC1)c1cccnc1,x,5.6,x,-1.9,x
O=C(/C=C/c1ccco1)Oc1cc(Br)cc(/C=N/NC(=O)c2ccccc2O)c1,84.3*,15.4,-1.6,3.2,142.6*
SMILES,HTRA1 inh,mABHD4 FP,RBBP9 inh,SIAE inh,HTRA1 conf
Cc1ccc(S(=O)(=O)N2[C@H](CC(=O)c3cccs3)OC[C@@H]2C)cc1,x,-3.6,x,0.3,x
Cc1cc(-c2ccccc2)nc(N/N=C/c2ccc(O)cc2O)n1,41.2*,24.3,x,13.8,74.7*
COC(=O)C1=C(O)/C(=C\c2ccc(CNC(=O)C(=O)Nc3ccc(C)cc3)o2)N=C1C,45.1*,16.0,0.9,3.5,-4.5
c1ccc(-c2ccc3ccccc3n2)cc1,-0.8,-13.6,x,-4.8,x
CC(C)OP(=O)(O)C(C)NC(=O)OCc1ccccc1 (configuration not stated),x,4.6,x,-2.2,x
O=S1(=O)Nc2c(ccc3cccnc23)-c2ccccc21,36.5*,x,-5.8,x,31.4
COc1ccc(N(C(=O)c2ccco2)C(C(=O)NC2CCCC2)c2cccnc2)c(OC)c1 (configuration not stated),-3.0,-4.0,x,2.2,x
Cc1cc(Cl)c2ccc3ccccc3c2n1,1.2,-2.9,-2.8,4.3,x
COc1ccc(CN2C(=O)CCC2(C)c2nnnn2C2CCCCC2)cc1 (configuration not stated),x,-0.2,x,4.2,x
COc1cc(C2C3=C(CC(C)(C)CC3=O)NC3=C2C(=O)c2ccccc23)ccc1O (configuration not stated),17.8,19.3,-8.2,16.0,x
CCOC(=O)/C(=N\Nc1ccc(OC)cc1)c1csc(Nc2ccccc2)n1,42.9*,12.6,-16.3,15.3,27.7
CC(=NNC(=O)c1cc(C)nc2ccccc12)c1ccc(N2CCOCC2)cc1,1.0,4.3,x,2.9,x
Cc1ccc(S(=O)(=O)N2CC3(COC(C)(C)OC3)C[C@H]2CON2C(C)(C)CCCC2(C)C)cc1,x,-2.7,x,3.1,x
COC(=O)CCC(=O)OC1(C)C(=O)C2=CN(c3ccc(OC)cc3)C(c3ccc(OC)cc3)=CC2=C(Br)C1=O (configuration not stated),52.8*,x,x,x,62.8*
CCN(C(=O)COC(=O)c1cc([N+](=O)[O-])ccc1N1CCOCC1)c1ccccc1,7.0,1.3,x,2.8,x
CC1=CC2C3C(=O)N(c4ccccc4)C(=O)C3C1C(=O)C2(O)C(C)C (configuration not stated),x,5.5,x,0.1,x
COc1cccc(/C=N/Nc2ncnc3scc(-c4ccccc4)c23)c1O,44.7*,8.0,-0.1,2.6,1.6
Cc1cccc(-c2n[nH]c(=S)n2/N=C/C=C/c2ccco2)c1,32.7,22.3,-1.8,5.2,x
COC(=O)CCC(=O)OC1(C)C(=O)C2=CN(C3CCCC3)C(c3ccc(OC)cc3)=CC2=C(Br)C1=O (configuration not stated),61.0*,9.4,x,6.2,52.4*
Cc1nc(CNS(=O)(=O)c2cccc(F)c2)cs1,-0.4,0.9,-9.7,-1.2,x
CN1/C(=C\C=O)C(C)(C)c2ccccc21,0.1,-16.0,-9.7,-15.9,x
Oc1ccc(/C=N/Nc2cccc3cccnc23)c(O)c1,47.0*,28.6,7.6,7.4,32.5
COc1ccc(C(=O)Oc2ccc3oc(=O)sc3c2)cc1,45.4*,-11.6,-19.6,-24.6,6.4
COc1ccccc1N1CCN(C2CCCN(C(=O)CN3CCCC3=O)C2)CC1 (configuration not stated),0.2,7.3,x,3.8,x
C/C(N=Nc1nc2ccccc2s1)=N\Nc1ccccc1O,67.6*,28.0,-2.0,10.0,73.6*
O=C(Nc1ccc(Nc2ccccc2)cc1)c1ccco1,38.4*,11.9,-7.7,5.9,33.9
